pIC50: −log10 of the molar value.
What was measured:
[1] = Inhibition of WNT5A mRNA expression in human dermal papilla cells after 24 hrs by quantigene assay; format: functional, cell-based
Procedure, shortened: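 Human dermal papilla cells (gift, fifth subculture) in MEM with 12% FBS, seeded at 1 × 10⁴ cells/well, cultured overnight, then exposed 24 h to compounds or no-compound medium. WNT-5A mRNA quantified by branched-DNA QuantiGene: lysates on capture plate, WNT-5A probes 53 °C 20 h, amplifier then alkaline phosphatase probe each 46 °C 1 h, Lumi-Phos Plus 46 °C 30 min, luminescence read. IC50 reported.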

[2] = Cytotoxicity against human dermal papilla cells by Alamar blue assay; format: cell-based; conditions: read-out: TC50 (the source's name)
Procedure, shortened: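 Dermal papilla cells seeded at 5 × 10³ cells/well, grown 16 h in MEM with 12% FBS, then given medium with or without test compounds for 24 h. Medium swapped for one containing 10% Alamar Blue and cells cultured 4 h more; fluorescence read at Ex 544 nm/Em 590 nm. TC50 reported.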

[3] = Inhibition of HSP90

In the case of C[C@@H]1C[C@H]2O[C@@H]2\C=C/C=C/C(=N/OCc2ccccc2)Cc2c(Cl)c(O)cc(O)c2C(=O)O1, the pIC50 ([1]; Homo sapiens, 24 h) was 7.22 and the CC50 [2] was 42.1 µM.

For C[C@@H]1CCCCCCCC(=O)Cc2cc(O)cc(O)c2C(=O)O1, the pIC50 ([1]; Homo sapiens, 24 h) was under 4.30.

C[C@@H]1C/C=C/CC/C=C/[C@@H](O)Cc2cc(O)cc(O)c2C(=O)O1 gave a pIC50 ([1]; Homo sapiens, 24 h) of under 4.30.

In the case of C[C@@H]1C[C@H]2O[C@@H]2/C=C\C=C\C(=O)Cc2c(Cl)c(O)cc(O)c2C(=O)O1 [RADICICOL], the pIC50 ([1]; Homo sapiens, 24 h) was 6.72 and the CC50 [2] was 15.3 µM.

C[C@@H]1C[C@H]2O[C@@H]2/C=C\C=C\[C@H](O)Cc2c(Cl)c(O)cc(O)c2C(=O)O1 gave a pIC50 ([1]; Homo sapiens, 24 h) of 5.68 and a CC50 [2] of over 100 µM.

With C[C@H]1C[C@H]2O[C@@H]2CC/C=C/C(=O)Cc2c(Cl)c(O)cc(O)c2C(=O)O1 [POCHONIN A] the pIC50 ([1]; Homo sapiens, 24 h) was 5.58, the CC50 [2] was 57.3 µM and the pIC50 [3] was 7.05.

With C[C@@H]1C[C@H]2O[C@@H]2C/C=C/C[C@H](O)Cc2c(Cl)c(O)cc(O)c2C(=O)O1 the pIC50 ([1]; Homo sapiens, 24 h) was under 4.30.

Molecule C[C@@H]1C[C@H]2O[C@@H]2CCCC[C@@H](O)Cc2c(Cl)c(O)cc(O)c2C(=O)O1 has a pIC50 ([1]; Homo sapiens, 24 h) of under 4.00 and a CC50 [2] of over 100 µM.

Molecule C[C@@H]1C[C@H]2OC(=O)O[C@H]2/C=C\C=C\C(=O)Cc2c(Cl)c(O)cc(O)c2C(=O)O1 has a pIC50 ([1]; Homo sapiens, 24 h) of 4.80 and a CC50 [2] of 28.1 µM.

For C[C@@H]1C[C@H]2O[C@@H]2CC/C=C/[C@H](O)Cc2c(Cl)c(O)cc(O)c2C(=O)O1, the pIC50 ([1]; Homo sapiens, 24 h) was 5.72 and the CC50 [2] was over 100 µM.

Work on COc1cc(OC)c2c(c1Cl)CC(=O)/C=C/C=C\[C@H]1O[C@@H]1C[C@@H](C)OC2=O [DIMETHYL RADICICOL] yielded a pIC50 ([1]; Homo sapiens, 24 h) of 5.42 and a CC50 [2] of 8.4 µM.

Work on C[C@@H]1C[C@H]2O[C@@H]2CC/C=C/[C@H](O)Cc2cc(O)cc(O)c2C(=O)O1 yielded a pIC50 ([1]; Homo sapiens, 24 h) of 4.88 and a CC50 [2] of over 100 µM.

CO\N=C1/C=C/C=C\[C@H]2O[C@@H]2C[C@@H](C)OC(=O)c2c(O)cc(O)c(Cl)c2C1 gave a pIC50 ([1]; Homo sapiens, 24 h) of 6.82 and a CC50 [2] of over 100 µM.

Work on COc1cc(OC)c2c(c1Cl)C[C@@H](O)/C=C/CC[C@H]1O[C@@H]1C[C@@H](C)OC2=O yielded a pIC50 ([1]; Homo sapiens, 24 h) of under 4.00.

C[C@@H]1C[C@H]2O[C@@H]2/C=C\C=C\C(=O)Cc2cc(O)cc(O)c2C(=O)O1 [MONOCILLIN I] showed a pIC50 ([1]; Homo sapiens, 24 h) of 5.71 and a CC50 [2] of 2.9 µM.

C[C@@H]1C[C@@H](O)CCCCCC(=O)Cc2c(Cl)c(O)cc(O)c2C(=O)O1 showed a pIC50 ([1]; Homo sapiens, 24 h) of under 4.30.

COc1cc(O)c2c(c1Cl)C[C@@H](O)/C=C/CC[C@H]1O[C@@H]1C[C@@H](C)OC2=O showed a pIC50 ([1]; Homo sapiens, 24 h) of under 4.00.

For C[C@@H]1C[C@H]2O[C@@H]2\C=C/C=C/C(=N\O)Cc2c(Cl)c(O)cc(O)c2C(=O)O1, the pIC50 ([1]; Homo sapiens, 24 h) was 6.59 and the CC50 [2] was 89.5 µM.

Molecule C[C@@H]1CC(O)C2C=CC(CC(=O)Cc3c(Cl)c(O)cc(O)c3C(=O)O1)O2 (stereo partly drawn) has a pIC50 ([1]; Homo sapiens, 24 h) of under 4.30.

Molecule C[C@@H]1C/C=C/CC/C=C/[C@H](O)Cc2cc(O)cc(O)c2C(=O)O1 has a pIC50 ([1]; Homo sapiens, 24 h) of under 4.30.

Molecule C[C@@H]1C[C@H]2S[C@@H]2/C=C\C=C\C(=O)Cc2c(Cl)c(O)cc(O)c2C(=O)O1 has a pIC50 ([1]; Homo sapiens, 24 h) of 5.04 and a CC50 [2] of 28.2 µM.

C[C@@H]1C[C@@H](O)CC/C=C/CC(=O)Cc2c(Cl)c(O)cc(O)c2C(=O)O1 showed a pIC50 ([1]; Homo sapiens, 24 h) of under 4.30.

In the case of C[C@@H]1C[C@H]2O[C@@H]2C/C=C/CC(=O)Cc2c(Cl)c(O)cc(O)c2C(=O)O1, the pIC50 ([1]; Homo sapiens, 24 h) was 5.11 and the CC50 [2] was over 100 µM.

CC(=O)S[C@@H]1/C=C\CC(=O)Cc2c(Cl)c(O)cc(O)c2C(=O)O[C@H](C)C[C@H]2O[C@@H]21 showed a pIC50 ([1]; Homo sapiens, 24 h) of 6.30 and a CC50 [2] of over 100 µM.

For C[C@@H]1C[C@H]2O[C@@H]2CC/C=C/[C@@H](O)Cc2c(Cl)c(O)cc(O)c2C(=O)O1, the pIC50 ([1]; Homo sapiens, 24 h) was under 4.00 and the CC50 [2] was over 100 µM.

Molecule C[C@@H]1C[C@H]2O[C@@H]2\C=C/C=C/C(=N\OCc2ccccc2)Cc2c(Cl)c(O)cc(O)c2C(=O)O1 has a pIC50 ([1]; Homo sapiens, 24 h) of 6.29 and a CC50 [2] of 65.6 µM.

For C[C@@H]1C[C@@H](O)[C@@H](O)/C=C\C=C\C(=O)Cc2c(Cl)c(O)cc(O)c2C(=O)O1, the pIC50 ([1]; Homo sapiens, 24 h) was under 4.30.

In the case of C[C@@H]1C[C@@H](O)C/C=C\CCC(=O)Cc2c(Cl)c(O)cc(O)c2C(=O)O1, the pIC50 ([1]; Homo sapiens, 24 h) was under 4.30.

For CC(=O)Oc1cc(OC(C)=O)c2c(c1Cl)CC(=O)/C=C/C=C\[C@H]1O[C@@H]1C[C@@H](C)OC2=O [RADICICOL DIACETATE], the pIC50 ([1]; Homo sapiens, 24 h) was 6.52 and the CC50 [2] was 29.1 µM.

Work on C[C@@H]1C[C@H]2O[C@@H]2CC/C=C/C(=O)Cc2cc(O)cc(O)c2C(=O)O1 [MONOCILLIN III] yielded a pIC50 ([1]; Homo sapiens, 24 h) of 5.03 and a CC50 [2] of 28.9 µM.

Work on CC(=O)S[C@@H]1/C=C/CC(=O)Cc2c(Cl)c(O)cc(O)c2C(=O)O[C@H](C)C[C@H]2O[C@@H]21 yielded a pIC50 ([1]; Homo sapiens, 24 h) of 5.63 and a CC50 [2] of over 100 µM.

With C[C@@H]1C[C@H]2O[C@@H]2C(Sc2ccccc2)/C=C\CC(=O)Cc2c(Cl)c(O)cc(O)c2C(=O)O1 (stereo partly drawn) the pIC50 ([1]; Homo sapiens, 24 h) was 6.57 and the CC50 [2] was over 50 µM.

C[C@@H]1C[C@@H](O)[C@H](Cl)/C=C\C=C\C(=O)Cc2c(Cl)c(O)cc(O)c2C(=O)O1 gave a pIC50 [1] of under 4.30.

C[C@@H]1C[C@H]2O[C@@H]2CCCCC(=O)Cc2cc(O)cc(O)c2C(=O)O1 [TETRAHYDROMONOCILLIN I] gave a pIC50 ([1]; Homo sapiens, 24 h) of 4.83.

Work on C[C@@H]1C[C@@H](O)C(Cl)/C=C\C=C\C(=O)Cc2c(Cl)c(O)cc(O)c2C(=O)O1 (single isomer, unassigned) yielded a pIC50 [1] of 4.88 and a CC50 [2] of 42 µM.

For CC(=O)Oc1cc(OC(C)=O)c2c(c1Cl)CC(OC(C)=O)/C=C/CC[C@H]1O[C@@H]1C[C@@H](C)OC2=O (stereo partly drawn), the pIC50 ([1]; Homo sapiens, 24 h) was under 4.00.

Molecule C[C@@H]1C[C@H]2O[C@@H]2C/C=C/C[C@@H](O)Cc2c(Cl)c(O)cc(O)c2C(=O)O1 has a pIC50 ([1]; Homo sapiens, 24 h) of under 4.30.

With C[C@@H]1C[C@H]2O[C@@H]2CCCCC(=O)Cc2c(Cl)c(O)cc(O)c2C(=O)O1 [TETRAHYDRORADICICOL] the pIC50 ([1]; Homo sapiens, 24 h) was 5.65 and the CC50 [2] was over 100 µM.

For C[C@@H]1C[C@H]2O[C@@H]2[C@H](Sc2ccccc2)CCCC(=O)Cc2c(Cl)c(O)cc(O)c2C(=O)O1, the pIC50 ([1]; Homo sapiens, 24 h) was under 4.30 and the CC50 [2] was over 50 µM.

C[C@@H]1C[C@H]2O[C@@H]2CCCC[C@H](O)Cc2c(Cl)c(O)cc(O)c2C(=O)O1 showed a pIC50 ([1]; Homo sapiens, 24 h) of 5.23 and a CC50 [2] of over 100 µM.

Work on CO/N=C1/C=C/C=C\[C@H]2O[C@@H]2C[C@@H](C)OC(=O)c2c(O)cc(O)c(Cl)c2C1 yielded a pIC50 ([1]; Homo sapiens, 24 h) of 5.91 and a CC50 [2] of over 100 µM.

From ChEMBL document CHEMBL1152935, “Synthesis and structure-activity relationships of radicicol derivatives and WNT-5A expression inhibitory activity” (Bioorg Med Chem, 2009)
